Test results reported in ChEMBL document CHEMBL1156597, “Structure-activity relationship of kahalalide F synthetic analogues” (J Med Chem, 2008).

What was measured:
LoVo [1] = test: Cytotoxicity against human doxorubicin resistant LoVo cells after 48 hrs by SRB assay; assay type: functional; conditions: for CC50: read-out: LC50 (the source's name)
Procedure, shortened: (§1)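 Cells grown in RPMI 1640 with 10% FBS and penicillin/streptomycin at 37 °C and 5% CO₂, trypsinized, then seeded at 5 × 10³/well. After 18 h drug-free attachment, samples in DMSO/EtOH/PBS (0.5:0.5:99) were added for 48 h continuous exposure. Cells were fixed with cold TCA (1 h, 4 °C) and stained with SRB (10 min). Tris-solubilized stain read at 490 nm. Triplicate wells, mean ± SD; GI₅₀ derived.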

LoVo [2] = test: Cytotoxicity against human LoVo cells after 48 hrs by SRB assay; assay type: functional; conditions: for CC50: read-out: LC50 (the source's name)
DU-145 = test: Cytotoxicity against human DU145 cells after 48 hrs by SRB assay; assay type: functional, cell-based; conditions: Homo sapiens, DU-145, 48 h; for CC50: read-out: LC50 (the source's name); procedure, shortened: as §1
SK-BR-3 = test: Cytotoxicity against human SKBR3 cells after 48 hrs by SRB assay; assay type: functional; conditions: SK-BR-3, 48 h; for GI50: read-out: GI50; for CC50: read-out: LC50 (the source's name); procedure, shortened: as §1
K562 = test: Cytotoxicity against human K562 cells after 48 hrs by SRB assay; assay type: functional; conditions: K562, 48 h; for CC50: read-out: LC50 (the source's name); procedure, shortened: as §1
[3] = Cytotoxicity against human IGROV cells after 48 hrs by SRB assay; assay type: functional; conditions: for CC50: read-out: LC50 (the source's name); procedure, shortened: as §1
HeLa = test: Cytotoxicity against human HeLa cells after 48 hrs by SRB assay; assay type: functional; conditions: for CC50: read-out: LC50 (the source's name); procedure, shortened: as §1
PANC-1 = test: Cytotoxicity against human PANC1 cells after 48 hrs by SRB assay; assay type: functional; conditions: PANC-1, 48 h; for CC50: read-out: LC50 (the source's name); procedure, shortened: as §1
SK-MEL-28 = test: Cytotoxicity against human SK-MEL-28 cells after 48 hrs by SRB assay; assay type: functional, cell-based; conditions: Homo sapiens, SK-MEL-28, 48 h; for GI50: read-out: GI50; for CC50: read-out: LC50 (the source's name); procedure, shortened: as §1
HT-29 = test: Cytotoxicity against human HT29 cells after 48 hrs by SRB assay; assay type: functional, cell-based; conditions: Homo sapiens, HT-29, 48 h; for CC50: read-out: LC50 (the source's name); procedure, shortened: as §1
[4] = Cytotoxicity against human HeLa-APL cells after 48 hrs by SRB assay; assay type: functional; procedure, shortened: as §1
LNCaP = test: Cytotoxicity against human LNcaP cells after 48 hrs by SRB assay; assay type: functional; conditions: for CC50: read-out: LC50 (the source's name); procedure, shortened: as §1
A549 = test: Cytotoxicity against human A549 cells after 48 hrs by SRB assay; assay type: functional, cell-based; conditions: Homo sapiens, A549, 48 h; procedure, shortened: as §1
[5] = Cytotoxicity against human IGROV-ET cells after 48 hrs by SRB assay; assay type: functional; conditions: for CC50: read-out: LC50 (the source's name); procedure, shortened: as §1

Structure (SMILES) | GI50 (LoVo [1]) [nM] | TGI (LoVo [1]) [nM] | CC50 (LoVo [1]) [nM] | GI50 (LoVo [2]) [nM] | TGI (LoVo [2]) [nM] | CC50 (LoVo [2]) [nM] | CC50 (DU-145) [nM] | TGI (SK-BR-3) [nM] | GI50 (SK-BR-3) [nM] | CC50 (SK-BR-3) [nM] | CC50 (K562) [nM] | CC50 [3] [nM] | CC50 (HeLa) [nM] | CC50 (PANC-1) [nM] | CC50 (SK-MEL-28) [nM] | CC50 (HT-29) [nM] | LC50 (concentration giving 50% net cell kill) [4] [nM] | CC50 (LNCaP) [nM] | LC50 (A549) [nM] | GI50 ([5]; read-out: GI50) [nM] | also measured
C/C=C1\NC(=O)[C@H](Cc2ccccc2)NC(=O)[C@@H](C(C)C)NC(=O)[C@@H]([C@H](C)CC)NC(=O)[C@H](NC(=O)[C@H](NC(=O)[C@H](CCCNC(=O)C(F)(F)F)NC(=O)[C@H]2CCCN2C(=O)[C@H](NC(=O)[C@@H](NC(=O)[C@@H](NC(=O)[C@H](NC(=O)CC[C@@H](C)CC)C(C)C)[C@@H](C)O)C(C)C)C(C)C)[C@H](C)CC)[C@H](C)OC(=O)[C@H](C(C)C)NC1=O | 276 | 282 | 287 | 311 | 296 | 282 | 898 | 190 | 112 | 320 | 1810 | 87.5 | 525 | 1660 | 1220 | 342 | 789 | 1410 | 1200 | 489 | TGI (DU-145): 1100 nM; GI50 (DU-145; read-out: GI50): 1330 nM; GI50 [3]: 276 nM; GI50 ([3]; read-out: GI50): 305 nM; GI50 (HeLa): 502 nM; TGI (HeLa): 463 nM; TGI (SK-MEL-28): 1540 nM; GI50 (SK-MEL-28): 1910 nM; GI50 (HT-29): 266 nM; TGI (HT-29): 301 nM; GI50 [4]: 1210 nM; TGI [4]: 963 nM; GI50 (LNCaP): 1460 nM; TGI (LNCaP): 1990 nM; TGI (A549): 1170 nM; GI50 (A549; read-out: GI50): 1140 nM; GI50 [5]: 508 nM; CC50 [5]: 528 nM
C/C=C1\NC(=O)[C@H](Cc2ccccc2)NC(=O)[C@@H](C(C)C)NC(=O)[C@@H]([C@H](C)CC)NC(=O)[C@H](NC(=O)[C@H](NC(=O)[C@H](CCCN)NC(=O)[C@H]2CCCN2C(=O)[C@H](NC(=O)[C@@H](NC(=O)[C@H](CC(C)C)NC(=O)[C@H](NC(=O)CCCC(C)C)C(C)C)C(C)C)C(C)C)[C@H](C)CC)[C@H](C)OC(=O)[C@H](C(C)C)NC1=O | 280 | 244 | 256 | 417 | 459 | 331 | 944 | 466 | 428 | 360 | 1630 | 489 | 983 | 1760 | 1140 | 442 | 890 | 879 | 5280 | 754 | GI50 (DU-145): 949 nM; GI50 (DU-145; read-out: GI50): 959 nM; GI50 (K562): 542 nM; TGI (K562): 926 nM; GI50 [3]: 566 nM; GI50 ([3]; read-out: GI50): 637 nM; GI50 (HeLa): 1060 nM; TGI (HeLa): 1020 nM; GI50 (PANC-1): 1110 nM; TGI (PANC-1): 1280 nM; TGI (SK-MEL-28): 1210 nM; GI50 (SK-MEL-28): 1270 nM; GI50 [4]: 1170 nM; TGI [4]: 1020 nM; GI50 (LNCaP): 1050 nM; TGI (LNCaP): 964 nM; GI50 (A549): 602 nM; GI50 (A549; read-out: GI50): 637 nM; GI50 [5]: 583 nM; CC50 [5]: 538 nM
C/C=C1\NC(=O)[C@H](Cc2ccccc2)NC(=O)[C@@H](C(C)C)NC(=O)[C@@H]([C@H](C)CC)NC(=O)[C@H](NC(=O)[C@H](NC(=O)[C@H](CCCN)NC(=O)[C@H]2CCCN2C(=O)[C@H](NC(=O)[C@@H](NC(=O)[C@@H](NC(=O)[C@H](NC(=O)CCCC(C)C)C(C)C)[C@@H](C)O)[C@@H](C)O)C(C)C)[C@H](C)CC)[C@H](C)OC(=O)[C@H](C(C)C)NC1=O | 2990 | 2900 | 2820 | 2970 | 3350 | 3770 | 1690 | 2430 | 2070 | 1060 | 1930 | 859 | 1380 | 2320 | 1860 | 2370 | 1450 | 1400 | 1820 | 1910 | GI50 (PANC-1): 5510 nM; TGI (PANC-1): 4560 nM; GI50 (HT-29): 11000 nM; TGI (HT-29): 8870 nM; TGI [5]: 1750 nM; CC50 [5]: 644 nM
